Test system: MS2 coat protein
Test: apparent Kd, MS2 coat protein; higher = weaker binding; RNA-MaP array
Outline: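 RNA designs were transcribed from sequenced DNA templates on an Illumina sequencing chip and then incubated at room temperature with fluorescently labeled MS2 coat protein at 1.5 nM to 3 μM, with or without input ligand, in Tris-HCl pH 7.5 buffer containing KCl, MgCl2, BSA, DTT, tRNA and Tween20. Incubation lasted 0.8–1.5 h at the lowest protein concentrations and 10–20 min at the highest. Apparent Kd is the median of binding-curve fits made for each cluster. Designs measured on fewer than 10 clusters were excluded.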

[1] = designed as: ON switch for flavin mononucleotide, no ligand
[2] = ligand present: flavin mononucleotide, designed as: ON switch for flavin mononucleotide
[3] = designed as: OFF switch for flavin mononucleotide, no ligand
[4] = ligand present: flavin mononucleotide, designed as: OFF switch for flavin mononucleotide
[5] = designed as: OFF switch for theophylline, no ligand
[6] = ligand present: theophylline, designed as: OFF switch for theophylline
[7] = designed as: ON switch for theophylline, no ligand
[8] = ligand present: theophylline, designed as: ON switch for theophylline
[9] = designed as: OFF switch for tryptophan, no ligand
[10] = ligand present: tryptophan, designed as: OFF switch for tryptophan

Sequence | apparent Kd [1] | apparent Kd [2] | apparent Kd [3] | apparent Kd [4] | further results
ACAUGAGGAUCACCCAUGUCCUAAAAUGAGGCGAAUACGGCCAAGGAUAUUGGAACAACAGAAGUCAAGAAGGUGGCUAAAUUA | 56.7 nM | 28.3 nM |  |  | 
ACAUGAGGAUCACCCAUGUGUCUCCUUUCCAUUACGAUCUUUAGAAGGGUCCGCAAACACUCUGGACAGGAUAUAAAGUAUGGC |  |  | 13.4 nM | 12.2 nM | 
ACAUGAGGAUCACCCAUGUUGUCAUAGCAACUUUACAGGAGGAGAAGGCGAGGUUGGGCUGCCCUCGAGGAUAUCCGUAGAAAA | 10.4 nM | 6.45 nM |  |  | 
ACAUGAGGAUCACCCAUGUUUGGGCAAAGAUUGAUUGACACGAGAAGGGCCCGCGUACGUCGUAGGCAGGAUAUCGAGUACCGG |  |  | 32.2 nM | 31.1 nM | 
ACCCACAGAGGAUAUACAGCGAAACCUCAUAUUAAAUAUUCACAUGAGGAUCACCCAUGUAGAAGGCUGGAGAA |  |  | 10.9 nM | 38.8 nM | 
ACCCGACAUGAGGAUCACCCAUGUGGUUUCGGUCGAGGAUAUUCAAUCUGAAUUAUGUAGGAAGAAGGCGAUACCC | 173 nM | 78 nM |  |  | 
ACGGGUGACAAGAAGGGCUAGGUAACAUGCCGUAGACUAGAAUAACAUGAGGAUCACCCAUGUAAGCAGGAUAUUGUAUAAUAA | 156 nM | 52.8 nM |  |  | 
ACGGUAGGCUAGAAGGCCCGGACUCGCCCAGAGGGAGGAUAUAGCAUUGGCGUACUACAUGGCACAUGAGGAUCACCCAUGUAA |  |  | 35.4 nM | 30.6 nM | 
ACGUAGUGCCGAGGAUAUGUAACAUGAGGAUCACCCAUGUUCUCUAACAGGUCGAUUUUAAGCACACAGAAGGCGGGUGUUGAU |  |  | 11.3 nM | 11.8 nM | 
ACGUGGGUAACCAAGGAUAUAUUUACACCCACAUGAGGAUCACCCAUGUUCUUGCAGGCAUAUAAAUAGAAGGUGGAAACGCAGUG | 379 nM | 129 nM |  |  | 
ACUAAACCACAGAAGGAACUGAGUGCGCAAAAGUAAGGAUAUGUAAACAAUAACAUGAGGAUCACCCAUGUGACAGUAAGUUUA | 8.31 nM | 7.2 nM |  |  | 
ACUAGGGACCUGACAUGAGGAUCACCCAUGUUCUCGGAUCACAAGGAUAUCCGCACGUACCUGUGGGAGAAGGUGUCGUCCCAC | 26 nM | 21.8 nM |  |  | 
ACUCCGUCGUAGAAGGGAAAAUGCUUGGCGUCUCUCGGGUACAUGAGGAUCACCCAUGUUACGGUUCAGGAUAUACAGACUGCU |  |  | 10.5 nM | 10.6 nM | 
AGAACCAUAGUAGGAUAUGAGACGUUAUUGGUAACAGAAGGACUAGCUGUAACAUGAGGAUCACCCAUGUGGGCCGGACAGAGG | 14.1 nM | 11.5 nM |  |  | 
AGACCGGCUCAGGAUAUGUACAGGACAUACUCAACAGAAGGGAGUACAUGAGGAUCACCCAUGUCUGGGUAGAU |  |  | 488 nM | 371 nM | 
AGACGGUUACAGGAUAUGACUACUGCUAGAGCAUCAGAAGGGUAUACAUGAGGAUCACCCAUGUCUUCACGGCG |  |  | 10.1 nM | 9.62 nM | 
AGAUCGCUGACCGCGGGAGAUGCGCAGGAUACCAGCCUAAUGUCCGGCCCUUGGCAGCCUGUAACAUGAGGAUCACCCAUGUGAA |  |  |  |  | apparent Kd [5]: 17.1 nM; apparent Kd [6]: 31 nM
AGAUCUAACGCAGGAUAUAGUGCGGGAAAACCUAAACAUGAGGAUCACCCAUGUCUGCUACAAAGCUAGAAGGGCGUUCGGGAA | 46.4 nM | 23.8 nM |  |  | 
AGCAUGACAGCAGGAUAUGCGAACAGAAAUAGUGCAGAAGGGCUUUACACAUGAGGAUCACCCAUGUCCGCAAGGAUGCGUAUG | 41.1 nM | 19.4 nM |  |  | 
AGCGUGUAAGGAUAUCCAAUUGAUGGGAGCGGAUCUUCCCAGGAGAAGGUACAUGAGGAUCACCCAUGUGGCGC |  |  | 37.2 nM | 35 nM | 
AGCGUGUAAGGAUAUUGAUCUCCACUUCUGUAGGUCGGUGACAAGAAGGUACAUGAGGAUCACCCAUGUCCAUG |  |  | 19.8 nM | 21.7 nM | 
AGGCCACAUGAGGAUCACCCAUGUAAGGAUAUUGGAGCAUGGAAACGCUGUGCGCAUGCAAGAAGGUACACGGA |  |  | 24.7 nM | 20.5 nM | 
AGGCCAUCCAAGAAGGCUUACAACAUGAGGAUCACCCAUGUCACGGAGAUGUAUAACAUCUACUAAGAGGAUAUUGGGAGAGCU | 241 nM | 37.4 nM |  |  | 
AGGCUAUGUGAGAAGGCCGAAUGCCUAUAGUGCGGAGGAUAUCAAUCAACAUGAGGAUCACCCAUGUAGCAAAUCGUAGUUCUC | 84.3 nM | 60.1 nM |  |  | 
AUAAACCUAACAUGAGGAUCACCCAUGUCCUCCGUCGGUCGAAGAAGGAGUAAUGCUUAUUUUUACUAGGAUAUUCGUAAUCAC |  |  | 90.2 nM | 216 nM | 
AUACAAGCAAUGGAGGAUAUCGCAGAAAUCACAUGAGGAUCACCCAUGUCUUACCGUAUGUCGAGCGAGAAGGCCACGGUGCGAGU | 35.5 nM | 17.3 nM |  |  | 
AUACCUAGUGAAGGAUAUCCAAAUAACUAUAGAGGAGAAGGACACAUUCUAACAUGAGGAUCACCCAUGUCCCGCCGUCUUACC | 14.4 nM | 11.9 nM |  |  | 
AUCUACGUGGGUGAUACCAGCUGGUUAGUACACAUGAGGAUCACCCAUGUGCAGGCAGGCAGCCCUUGGCAGCACCGCAGUGGCU |  |  |  |  | apparent Kd [7]: 120 nM; apparent Kd [8]: 35 nM

Sequence | apparent Kd [1] | apparent Kd [2] | apparent Kd [3] | apparent Kd [4] | further results
AUCUUAGGUGAGAAGGUGGACACAUGAGGAUCACCCAUGUUGAUGGUCUUGUAGCGUUUGCAAGCCAAGGAUAUCAUCUACGGC | 27.4 nM | 19.8 nM |  |  | 
AUGAACAACCAGAAGGCAACGUUGGCCCAAGUUUGAGGAUAUGGACGUGGAAGUUCGCACAUGAGGAUCACCCAUGUAGAUCAG |  |  | 14 nM | 12.8 nM | 
AUGAAGCUAAGAGAUACCAGUGACCACAGAUACAUGAGGAUCACCCAUGUCUCAAAUUGUCACCCUUGGCAGCUCACUAUCGAAG |  |  |  |  | apparent Kd [7]: 10.2 nM; apparent Kd [8]: 9.26 nM
AUGCACAUCUAGGAUACCAGCACCCUUAUGUCACUAGUUAACAUGAGGAUCACCCAUGUUUGCCCUUGGCAGCCUCAUUGACCAU |  |  |  |  | apparent Kd [5]: 68.5 nM; apparent Kd [6]: 172 nM
AUGUAACAUGAGGAUCACCCAUGUAAGGAUAUGCAACAAAACUCUGAAUCGUAAGUUCGCAGAAGGUACAUUAG |  |  | 28.4 nM | 27.3 nM | 
AUGUGCAAUACGGAUACCAGCCCGUGUAGAUACAUGAGGAUCACCCAUGUCAAUGUAAAUGGCCCUUGGCAGCCGUUUGGGAGGC |  |  |  |  | apparent Kd [7]: 15.7 nM; apparent Kd [8]: 11.8 nM
AUGUUAAGACAGGAUAUCCAAGCUCUAGCGUCAGGAGAAGGGUCAACAUGAGGAUCACCCAUGUGUAGUCUUCG |  |  | 7.48 nM | 15.2 nM | 
AUGUUCCGUUAGAAGGUGUUGAGUGGAGGCUCACAAGGAUAUAACUUCCUCGUCGAUGACAUGAGGAUCACCCAUGUAGCACAA |  |  | 50.3 nM | 38.1 nM | 
AUUAGAAUGCGAGGAUAUGGUAAAUUCAUGCAUCCAGAAGGCGCGUCAGUAGAACAUGAGGAUCACCCAUGUGAUUGUUGUGGC |  |  | 22.8 nM | 26.9 nM | 
AUUGAACAUGAGGAUCACCCAUGUGCGGGUGGUAUAGGAUAUGCAGGAUCCUAAGAGUAAGCAGAAGGAUACACCG | 445 nM | 33.4 nM |  |  | 
AUUGCCCAAGGAUAUCUAUUUAGAAACAUGAGGAUCACCCAUGUCAUAAUGUUAGGCUCAAGAGAAGGUGGAAGCU |  |  | 8.33 nM | 8.37 nM | 
CAAAGUUUUAAGAAGGGAUCGAUUAGAUUCACAUGAGGAUCACCCAUGUAGCCGGGACGGAGAGAUCAGGAUAUUAAAGAUGUC |  |  | 55.8 nM | 31.9 nM | 
CAACACGGAGAGAAGGAAGCUGAAACGGUGCACUUAGGAUAUCUUCCGCCAGAAAACAUGAGGAUCACCCAUGUUCAGUUAACG | 7.82 nM | 7.54 nM |  |  | 
CAAUCUACCACCGGCCUACUGUACACUCGCCGAGGACCGGUACGGCCGCCACUCGACGUUCGACAUGAGGAUCACCCAUGUGGGU |  |  |  |  | apparent Kd [9]: 168 nM; apparent Kd [10]: 334 nM
CACACCGAAGGAUAUACUACUGCUAUUUAGAGUGAGGGCGAACAUGAGGAUCACCCAUGUAGAAGGUCGAGAAA |  |  | 17.5 nM | 20.6 nM | 
CACAUGUAAGGAUAUAGUGAACUAAAGCAACUAGAUGUAAACUAGAAGGUACAUGAGGAUCACCCAUGUAAAGG |  |  | 17.3 nM |  | 
CACUGACAUGAGGAUCACCCAUGUCUCCUGCUUGUAGGAUAUAGGUGGUCGCUGGACAGUCUAGAAGGACAUGUAA | 54.7 nM | 49.5 nM |  |  | 
CAGGCAUGUAUAGGAUAUUGGGCUGGACGCGUUGUCGGUCGUUCCAACAUGAGGAUCACCCAUGUCAAGAAGGAUAUGCAUUCG | 38.8 nM | 27.3 nM |  |  | 
CAUUAUCGCGUUAGGAUAUGAACAAGAAAUCGGCUACAGAAGGAACAUGAGGAUCACCCAUGUAUGAUCAAGAC |  |  | 13.1 nM | 10.7 nM | 
CCACAGACAUGAGGAUCACCCAUGUAGUUGGGCGUGUCAUCUCAGGAUAUGGCAACGCUUAUGAGCCAGAAGGGAGAAGGUUAU |  |  | 13.4 nM | 12.8 nM | 
CCACAGUAUAAAGGAUAUGCGGCCACGGCAACAGCAGAAGGUUAUGCCACUGUACAUGAGGAUCACCCAUGUCCAACUUUCCCU | 23.8 nM | 11.9 nM |  |  | 
CCACCCGACAUGAGGAUCACCCAUGUAGAUGAUCCUGUACCAUAGGAUAUAGGCGUAAGAGAGAUCUAGAAGGAUGUACAACCC |  |  | 108 nM | 73.5 nM | 
CCAGAAGCAGGAUAUACAUGAGGAUCACCCAUGUUAAACAAUAUGACGAGCAUAGUCAGUAGAAGGGCAACUCA |  |  | 18.8 nM | 16.1 nM | 
CCAGCGAGUUAGACCUUACAUGAGGAUCACCCAUGUUGGCGUAGAAGGACGCUCAUAAGCACUGCGUAGGAUAUACUCACCAAU |  |  | 7.99 nM | 10.4 nM | 
CCCACAAGCACGGCCGCCACUAUAUUAAUUACUGUCCUAGAACAUGAGGAUCACCCAUGUUAAUGUAGGACCGGGUGCGGGCCCG |  |  |  |  | apparent Kd [9]: 9.57 nM; apparent Kd [10]: 12.8 nM
CCCAUUGAGGAGGAUAUACUAUUGGAGACUCUCGUAGAAGGCCUGACAUGAGGAUCACCCAUGUACGUGAUAUC |  |  | 121 nM | 76.7 nM | 
CCGAGCACAGGAUAUACAUGAGGAUCACCCAUGUAUACGAAUACGACACAUCCUGCGUGUAGAAGGGUGGCAAA |  |  | 6.47 nM | 6.22 nM | 

From the EternaBench riboswitch data
